Test results from the RNAGym collection of RNA variant scans (doi:10.1126/science.aae0568).
This sample holds only a part of the variants without activity.

B1: tRNA (parent)
chain: GUUCCGUUGGCGUAAUGGUAACGCGUCUCCCUCCUAAGGAGAAGACUGCGGGUUCGAGUCCCGUACGGAACG

Variants of: B1
Experiment: yeast fitness relative to wild type (ratio to wild type); higher = fitter; tRNA-Arg(CCU), competitive growth, 37 C, YPD
How it was run: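 Variants of the tRNA-Arg(CCU) gene were chemically synthesised with a 3% per-site mutation rate across 69 sites and placed at the native genomic locus in Saccharomyces cerevisiae. Six parallel replicates of the pooled strains were competed in YPD at 37°C for 24 hours, and gene amplicons from the start and end populations were read by 100-nucleotide paired-end sequencing. Darwinian fitness relative to wild type was derived from changes in genotype frequencies. Genotypes required ≥ 100 starting reads, and estimates < 0.5 were set to 0.5.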

GUUCCGUUGGCGUAAUGGUAACGCGCCUCCCUCCUAGGGAGAAGACUGCGGGUUCGAGUACCGUACGGAACG [U26C A37G C60A] and GUUCCGUUGGCGUAAUGGUAACGCGCCUCCCUCCUAAGGAGAUGACUCCGGGUUCGAGUGCCGUACGGAACG [U26C A43U G48C C60G] cannot be ordered by yeast fitness: at most 0.5 for the first, at most 0.5 for the second.

First: GUUCCGUUGGCGUAAUGGUAACGCGCCUGCCUCCUAAGGAGAAGACUGCGGGUUCGAGUCCCGUACGGUACG [U26C C29G A69U]
Second: GUUCCGUUGGCGUAAUGGUAACGCGCCUCCCUCCUCAGGAGAAGACUGCGGGUUCGAGUCCCGAACGGACCG [U26C A36C U64A A70C]
The yeast fitness of the first is higher: 0.572 for the first, at most 0.5 for the second.

Compared with GUUCCGUUGGCGUAAUGGUAACGCGCCUCCCUCCUAAGGAGAAGACUGCGGGUUCGAGUCCCGUACGGUACG [U26C A69U], GUUCCGUUGGCGUAAUGGUAACGCGCAUCCCUCUUAAGGAAAAGACUGCGGGUUCGAGUCCCGUACGGAACG [U26C C27A C34U G41A] is lower in yeast fitness: 0.906 for the first, at most 0.5 for the second.

Compared with GUUCCGUUGGCGUAAUGGUAACGCGCCUCCCUCCUAGGGAGAAGACUGCGGGUUCGAGUCCCGUACGGUACG [U26C A37G A69U], GUUCCGUUGGCGUAAUGGUAACGCGACUCCCUCCAAAGGAGAAGACUCCGGGUUCGAGUCCCGUACGGAACG [U26A U35A G48C] is lower in yeast fitness: 0.665 for the first, at most 0.5 for the second.

First: GUUCCGUUGGCGUAAUGGUAACGCGACUCCCUCCCAAGGAGAAGUCUGCGGGUUCGAGUCCCGUACGGAACG [U26A U35C A45U]
Second: GUUCCGUUGGCGUAAUGGUAACGCGCCUCCCUCCUAAGGUGAAGACUGCGGGUUCGAGUCCCGUACGGAACG [U26C A40U]
The yeast fitness of the first is lower: 0.746 for the first, 0.846 for the second.

Compared with GUUCCGUUGGCGUAAUGGUAACGCGCCUCCCUCCUAAGGCGAAGACUGCGGGUUCGAGUCCCGUACGGAACG [U26C A40C], GUUCCGUUGGCGUAAUGGUAACGCGACUCCCUCCUAAGGAGAAGACUGCGGGUUCGAGUCCCGCACGGAACG [U26A U64C] is lower in yeast fitness: 0.941 for the first, 0.856 for the second.

Compared with GUUCCGUUGGCGUAAUGGUAACGCGACUCCCCCCUAAGGAGAAGACUGCGGGUUCGCGUCCUGUACGGAACG [U26A U32C A57C C62U], GUUCCGUUGGCGUAAUGGUAACGCGCCUCCCUCCUUAGGUGAAGACUGCGGGUUCGAGUCCCGUACGGAACG [U26C A36U A40U] is higher in yeast fitness: at most 0.5 for the first, 0.603 for the second.

GUUCCGUUGGCGUAAUGGUAACGCGCGUCCCUCCUAAGGAGAAGACUGCGGGUUCGAGUUCCGUACGGAACG [U26C C27G C60U] and GUUCCGUUGGCGUAAUGGUAACGCGCCUGCCUCCUAAGGAGAAGACUGCGGGUUCGAGUCCCGUGGGCAACG [U26C C29G A65G C66G G68C] cannot be ordered by yeast fitness: at most 0.5 for the first, at most 0.5 for the second.

Going from GUUCCGUUGGCGUAAUGGUAACGCGACUCCCUCCUAAGGAGAAGACGGGGGGUUCGAGUCCCGUACGGCACG [U26A U47G C49G A69C] to GUUCCGUUGGCGUAAUGGUAACGCGCCUAACUCCUAAGGAGAAGUCUGCGGGUUCGAGUCCCGUACGGAACG [U26C C29A C30A A45U], the yeast fitness rises from at most 0.5 to 0.582.

GUUCCGUUGGCGUAAUGGUAACGCGACUCCCCCCUAAGGAGAAGACUGCGGGUUCGCGUCCCGUACAGUACG [U26A U32C A57C G67A A69U] and GUUCCGUUGGCGUAAUGGUAACGCGCCUGCCUCCCAAGGAGAAGACUGCGGGUUCGAGUCCCGUACGGAACG [U26C C29G U35C] cannot be ordered by yeast fitness: at most 0.5 for the first, at most 0.5 for the second.

Compared with GUUCCGUUGGCGUAAUGGUAACGCGACUCCCCCCUAAGGAGAAGACUGGGGGUUCGAGUCCCGUACGGAACG [U26A U32C C49G], GUUCCGUUGGCGUAAUGGUAACGCGCCUCCCUCCUAAGGCGAGAACUGCGGGUUCGAGUCCCGUACGGAACG [U26C A40C A43G G44A] is lower in yeast fitness: 0.575 for the first, at most 0.5 for the second.

Going from GUUCCGUUGGCGUAAUGGUAACGCGCUUCCCUCCUAAGGAGAAGACUGCGGGUUCGAGUCCCGUACCGAACG [U26C C27U G67C] to GUUCCGUUGGCGUAAUGGUAACGCGCCUGCCUCCUAAGGAGAAGACUGUGGGUUCGAGUCCCGUACGGAACG [U26C C29G C49U], the yeast fitness falls from 0.713 to at most 0.5.

First: GUUCCGUUGGCGUAAUGGUAACGCGCCUCCCUCCUAAGGAGAAGACUGCGGGUUCGAGUCCCGUACGGACCG [U26C A70C]
Second: GUUCCGUUGGCGUAAUGGUAACGCGCCUCCCUCCUAAGGAGAAGACUGCGGGUUCGAGUCCCGUACGGAUCG [U26C A70U]
The yeast fitness of the first is lower: 0.797 for the first, 0.926 for the second.

Compared with GUUCCGUUGGCGUAAUGGUAACGCGACUCCCUCCUAAGGAGAAGACUGCGGGUUCGAGACCCGUACGGAACG [U26A U59A], GUUCCGUUGGCGUAAUGGUAACGCGCCUUCCUCCUAAGGAGAAGACUGCGGGUUCGAGUCCCAUACGGAACG [U26C C29U G63A] is lower in yeast fitness: 0.822 for the first, 0.672 for the second.

GUUCCGUUGGCGUAAUGGUAACGCGACUCCCUCCCAAGGAGAAGUCUGCGGGUUCGAGUCCCGUCCGGAACG [U26A U35C A45U A65C] and GUUCCGUUGGCGUAAUGGUAACGCGCGUCCCUCUUAUGGAGAGGGCUGCGGGUUCGAGUCCCGUACGGAACG [U26C C27G C34U A37U A43G A45G] cannot be ordered by yeast fitness: at most 0.5 for the first, at most 0.5 for the second.

Going from GUUCCGUUGGCGUAAUGGUAACGCGCCUGCCUCCUAAGGAGAAGACUGCGGGUUCGAGUCCCGUACGCAACG [U26C C29G G68C] to GUUCCGUUGGCGUAAUGGUAACGCGCCUCCCUCCUAAGGAGCAGACUGCGGGUUCGAGUCCCGUACGGACCG [U26C A42C A70C], the yeast fitness rises from 0.558 to 0.757.

Going from GUUCCGUUGGCGUAAUGGUAACGCGCCUCCCUCCUAAGGAGAAGACUGCGGGUUCGAGUCCCGUGCGGAACG [U26C A65G] to GUUCCGUUGGCGUAAUGGUAACGCGCCUCCCUCCUAAGGAGAAGACUGCGGGUUCGAGUCCCGUUCGGAACG [U26C A65U], the yeast fitness falls from 0.932 to 0.896.

Going from GUUCCGUUGGCGUAAUGGUAACGCGCCUCCCUCCUAAGGAGAAGACUGCGGGUUCGAGUCCCGUCCGGAACG [U26C A65C] to GUUCCGUUGGCGUAAUGGUAACGCGACUCCCCCCUAAGGAGAAGACUGCGGGUUCGAGUCCCGUACGGAACG [U26A U32C], the yeast fitness rises from 0.819 to 0.936.

Going from GUUCCGUUGGCGUAAUGGUAACGCGACUCCCACCUAAGGAGAAGACUGCGGGUUCGAGUCCCGUACGGAACG [U26A U32A] to GUUCCGUUGGCGUAAUGGUAACGCGCCUCCCUCCUACGGUGAAGACUGCGGGUUCGCGUCCCGGACGGAACG [U26C A37C A40U A57C U64G], the yeast fitness falls from 0.805 to at most 0.5.
